Data: ChEMBL document CHEMBL4138161, “Discovery of simplified sampangine derivatives as novel fungal biofilm inhibitors” (Eur J Med Chem, 2018)
Converted amounts (≈) assume the structure as drawn. The source made the active and inactive calls. The rule behind the calls is not given here.

Columns and labels:
[1] = system: Candida albicans; assay: Antifungal activity against Candida albicans SC5314 after 24 hrs by spectrophotometric analysis; format: functional; details: SC5314, 24 h
Procedure, shortened: (§1)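 Broth microdilution in RPMI 1640, inoculum 5×10^3 CFU/mL, compounds from 6.4 mg/mL DMSO stocks, 35 ℃ for 24 h. Growth read as OD600; MIC80 taken as lowest concentration giving 80% growth inhibition. Triplicate.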

[2] = system: Candida parapsilosis; assay: Antifungal activity against Candida parapsilosis 22019 after 24 hrs by spectrophotometric analysis; format: functional; details: Lodderomyces parapsilosis, 22019, 24 h; procedure, shortened: as §1
[3] = system: Nakaseomyces glabratus; assay: Antifungal activity against Candida glabrata 537 after 24 hrs by spectrophotometric analysis; format: functional; details: Nakaseomyces glabratus, 537, 24 h; procedure, shortened: as §1
[4] = system: Cryptococcus neoformans; assay: Antifungal activity against Cryptococcus neoformans 32609 after 24 hrs by spectrophotometric analysis; format: functional; details: Cryptococcus neoformans, 32609, 24 h; procedure, shortened: as §1
[5] = system: Aspergillus fumigatus; assay: Antifungal activity against Aspergillus fumigatus 07544 after 24 hrs by spectrophotometric analysis; format: functional; details: Aspergillus fumigatus, 07544, 24 h; procedure, shortened: as §1
[6] = system: Trichophyton rubrum; assay: Antifungal activity against Trichophyton rubrum Cmccftla after 24 hrs by spectrophotometric analysis; format: functional; procedure, shortened: as §1
[7] = system: Nannizzia gypsea; assay: Antifungal activity against Microsporum gypseum Cmccfmza after 24 hrs by spectrophotometric analysis; format: functional; procedure, shortened: as §1
[8] = system: Candida albicans; assay: Antifungal activity against Candida albicans SC5314 after 48 hrs by spectrophotometric analysis; format: functional; details: SC5314, 48 h
[9] = system: Candida albicans; assay: Antibiofilm activity against Candida albicans SC5314 assessed inhibition of yeast-to-hypha morphological transition at 0.5 ug/ml after 3 hrs; format: functional, organism-based
Procedure, shortened: (§2)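 Yeast-to-hypha transition in YPD with 10% (v/v) FBS across compound concentrations; cell morphology photographed after 3 h at 37°C.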

[10] = system: Candida albicans; assay: Antibiofilm activity against Candida albicans SC5314 assessed inhibition of yeast-to-hypha morphological transition at 0.2 to 2 ug/ml after 3 hrs; format: functional, organism-based; procedure, shortened: as §2
[11] = system: Candida albicans; assay: Antifungal activity against fluconazole-resistant Candida albicans clinical isolate 032 after 24 hrs by spectrophotometric analysis; format: functional; details: isolate 032, 24 h
Procedure, shortened: (§3)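 Broth microdilution (MIC80) against fluconazole-resistant clinical C. albicans isolates from a Shanghai hospital. Strains were grown in YPD at 30 ℃. Compounds came from 6.4 mg/mL DMSO stocks and were tested over a concentration series on 5×10^3 CFU/mL inoculum in RPMI 1640 at 35 ℃ for 24 h. OD600 was read; MIC80 is the lowest concentration giving 80% growth inhibition. Done in triplicate.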

[12] = system: Candida albicans; assay: Antifungal activity against fluconazole-resistant Candida albicans clinical isolate 1010 after 24 hrs by spectrophotometric analysis; format: functional; details: isolate 1010, 24 h; procedure, shortened: as §3
[13] = system: Candida albicans; assay: Antifungal activity against fluconazole-resistant Candida albicans isolate J38 clinical isolate after 24 hrs by spectrophotometric analysis; format: functional; details: isolate J38, 24 h; procedure, shortened: as §3
[14] = system: Candida albicans; assay: Antifungal activity against fluconazole-resistant Candida albicans isolate Chang7 clinical isolate after 24 hrs by spectrophotometric analysis; format: functional; details: isolate Chang7, 24 h; procedure, shortened: as §3
[15] = system: Candida albicans; assay: Antifungal activity against fluconazole-resistant Candida albicans clinical isolate 103 after 24 hrs by spectrophotometric analysis; format: functional; details: isolate 103, 24 h; procedure, shortened: as §3
[16] = system: Candida albicans; assay: Antifungal activity against Candida albicans infected in Sprague-Dawley rat vaginal infection model assessed as reduction in vaginal fungal burden at 1 mg/kg, administered intravaginally on day 1 to day 3 post fungal inoculation measured on day 4; format: functional, organism-based
Procedure, shortened: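 Ovariectomized rats inoculated intravaginally with 0.1 mL of 1×10^7 CFU/mL C. albicans on days 10, 11 and 12 after surgery. Compound in saline with 1% DMSO (2, 4, 8 mg/mL) given intravaginally on days 1–3 post-inoculation. On day 4, 100 µL vaginal fluid plated on chloramphenicol SDA agar for CFU counts.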

[17] = system: Candida albicans; assay: Antibiofilm activity against Candida albicans assessed inhibition of biofilm formation at 1024 ug/ml; format: functional

Cc1cnc2c(c1)C(=O)c1sc([N+](=O)[O-])cc1C2=O
MIC80 [1]: 0.5 µg/mL (≈ 1.82 µM) | MIC80 [2]: 1 µg/mL (≈ 3.65 µM) | MIC80 [3]: 1 µg/mL (≈ 3.65 µM) | MIC80 [4]: 0.5 µg/mL (≈ 1.82 µM) | MIC80 [5]: 2 µg/mL (≈ 7.29 µM) | MIC80 [6]: 1 µg/mL (≈ 3.65 µM) | MIC80 [7]: 0.5 µg/mL (≈ 1.82 µM) | MIC80 [8]: 0.5 µg/mL (≈ 1.82 µM) | Activity [9]: Active | inhibition [10]: inactive

OC(Cn1cncn1)(Cn1cncn1)c1ccc(F)cc1F [FLUCONAZOLE]
MIC80 [1]: 0.25 µg/mL (≈ 0.816 µM) | MIC80 [2]: 2 µg/mL (≈ 6.53 µM) | MIC80 [3]: 2 µg/mL (≈ 6.53 µM) | MIC80 [4]: 1 µg/mL (≈ 3.27 µM) | MIC80 [5]: > 64 µg/mL | MIC80 [6]: 4 µg/mL (≈ 13.1 µM) | MIC80 [7]: 32 µg/mL (≈ 104 µM) | MIC80 [11]: > 64 µg/mL | MIC80 [12]: > 64 µg/mL | MIC80 [13]: > 64 µg/mL | MIC80 [14]: 2 µg/mL (≈ 6.53 µM) | MIC80 [15]: > 64 µg/mL | Activity [16]: Active | inhibition at 1024 µg/mL [17]: 60%
